Measured values: ChEMBL document CHEMBL1153215, “Investigation of the sequence and length dependence for cell-penetrating prenylated peptides” (Bioorg Med Chem Lett, 2010)
Where a SMILES comes first, the peptide text is derived from it. Bridges are numbered along the chain shown (N, C = ends). Roman numbers before positions name the chains, in order. The star is where a group is joined. Geranylgeranyl = CC(C)=CCC/C(C)=C/CC/C(C)=C/CC/C(C)=C/C*; Acryloyl(2E,3-(2-furyl)) = O=C(/C=C/c1ccco1)*

Legend:
Assay type in all cases: ADME, cell-based
[1] = tested on: HeLa; assay: Cellular uptake in human HeLa cells at 0.3 to 3 uM at 37 degC condition by FACS
Summary of the method: (§1)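 HeLa cells were incubated with 0.3, 1.0 or 3.0 μM fluorescein-linked peptide for 1 h at 37 °C. Cells were then trypsinized and washed to remove surface-bound peptide. Fluorescence of 10,000 cells was read by flow cytometry, in triplicate. Values are geometric mean relative fluorescence ± standard deviation.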

[2] = tested on: HeLa; assay: Cellular uptake in human HeLa cells at 0.3 to 3 uM by FACS; summary of the method: as §1
[3] = tested on: HeLa; assay: Cellular uptake in human HeLa cells at 0.3 to 3 uM after 1 hr by confocal laser-scanning microscopy
Summary of the method: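 Fluorescein-labelled peptides were incubated with HeLa cells for 1 h, then the cells were washed. Cells were either fixed in 3.7% formaldehyde (1 μM peptide) or imaged live without fixation (3 μM peptide). Hoechst stained the nucleus and wheat germ agglutinin–Alexa Fluor 594 stained the plasma membrane. Internalization was viewed by confocal microscopy.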

[4] = tested on: HeLa; assay: Cellular uptake in human HeLa cells at […] at 4 degC condition by FACS
Summary of the method: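 HeLa cells were incubated with 1.0 μM fluorescein-linked peptide at 4 °C, at 37 °C, or under ATP-depleting conditions. Cells were then trypsinized and washed to remove surface-bound peptide. Fluorescence of 10,000 cells was read by flow cytometry, in triplicate. Values are geometric mean relative fluorescence ± standard deviation.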

Measured: Activity

CC(=O)N[C@@H](CCCCNC(=O)/C=C/c1ccco1)C(=O)N[C@@H](C)C(=O)N[C@@H](C)C(=O)N[C@@H](C)C(=O)N[C@@H](CO)C(=O)N[C@@H](CCCNC(=N)N)C(=O)N[C@@H](CCCNC(=N)N)C(=O)N[C@@H](CSC/C=C(\C)CC/C=C(\C)CC/C=C(\C)CCC=C(C)C)C(N)=O (Ac-K(Acryloyl(2E,3-(2-furyl)))AAASRRC(Geranylgeranyl)-NH2)
Active: all assays above

CC(C)=CCC/C(C)=C/CC/C(C)=C/CC/C(C)=C/CSC[C@H](NC(=O)[C@H](CCCNC(=N)N)NC(=O)/C=C/c1ccco1)C(N)=O
Active: all assays above

CC(C)=CCC/C(C)=C/CC/C(C)=C/CC/C(C)=C/CSC[C@H](NC(=O)[C@H](CCCNC(=N)N)NC(=O)[C@H](CCCNC(=N)N)NC(=O)/C=C/c1ccco1)C(N)=O
Active: all assays above

CC[C@H](C)[C@H](NC(=O)[C@H](CCCCN)NC(=O)[C@@H](NC(=O)[C@H](CC(N)=O)NC(=O)[C@H](CCCNC(=N)N)NC(=O)[C@@H](N)CSSC[C@H](NC(=O)[C@H](CCCNC(=N)N)NC(=O)[C@H](CCCNC(=N)N)NC(=O)[C@H](CO)NC(=O)[C@H](CCCCN)NC(=O)[C@H](CCCCN)NC(=O)/C=C/c1ccco1)C(=O)N[C@H](C(=O)N[C@@H](CC(C)C)C(=O)N[C@@H](CC(C)C)C(=O)O)C(C)C)[C@@H](C)CC)C(=O)N[C@@H](Cc1c[nH]c2ccccc12)C(=O)N[C@@H](Cc1ccccc1)C(=O)N[C@@H](CCC(N)=O)C(=O)N[C@@H](CC(N)=O)C(=O)N[C@@H](CCCNC(=N)N)C(=O)N[C@@H](CCCNC(=N)N)C(=O)N[C@@H](CC(N)=O)C(=O)N[C@@H](CC(C)C)C(=O)N[C@@H](CCCCN)C(=O)N[C@@H](Cc1c[nH]c2ccccc12)C(=O)N[C@@H](CCCCN)C(=O)N[C@@H](CCCCN)C(=O)O (I: H-CRNIKIWFQNRRNLKWKK-OH / II: {Acryloyl(2E,3-(2-furyl))}-KKSRRCVLL-OH; disulfide I:1-II:6)
Active: all assays above

CC(=O)N[C@@H](CCCCNC(=O)/C=C/c1ccco1)C(=O)N[C@@H](C)C(=O)N[C@@H](CO)C(=O)N[C@@H](CCCNC(=N)N)C(=O)N[C@@H](CCCNC(=N)N)C(=O)N[C@@H](CSC/C=C(\C)CC/C=C(\C)CC/C=C(\C)CCC=C(C)C)C(N)=O (Ac-K(Acryloyl(2E,3-(2-furyl)))ASRRC(Geranylgeranyl)-NH2)
Active: all assays above
